Seven compounds from ChEMBL document CHEMBL1137855, “Synthesis and biological evaluation of taxinine analogues as orally active multidrug resistance reversal agents in cancer” (Bioorg Med Chem Lett, 2004) can be followed below.

Common to all, as to assay type: functional, cell-based
In series [1] the target is ATP-dependent translocase ABCB1 (Homo sapiens, UniProt P08183). Description: TP_TRANSPORTER: drug resistance (vincristine) in MDR KB/V cells. An outline of the steps: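 Fold reversal in KB/V cells from MTT vincristine IC50s measured with and without the reversing agent (5 or 10 μM). The ratio is defined as the vincristine IC50 […].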
Chain of ATP-dependent translocase ABCB1 (P08183 whole entry): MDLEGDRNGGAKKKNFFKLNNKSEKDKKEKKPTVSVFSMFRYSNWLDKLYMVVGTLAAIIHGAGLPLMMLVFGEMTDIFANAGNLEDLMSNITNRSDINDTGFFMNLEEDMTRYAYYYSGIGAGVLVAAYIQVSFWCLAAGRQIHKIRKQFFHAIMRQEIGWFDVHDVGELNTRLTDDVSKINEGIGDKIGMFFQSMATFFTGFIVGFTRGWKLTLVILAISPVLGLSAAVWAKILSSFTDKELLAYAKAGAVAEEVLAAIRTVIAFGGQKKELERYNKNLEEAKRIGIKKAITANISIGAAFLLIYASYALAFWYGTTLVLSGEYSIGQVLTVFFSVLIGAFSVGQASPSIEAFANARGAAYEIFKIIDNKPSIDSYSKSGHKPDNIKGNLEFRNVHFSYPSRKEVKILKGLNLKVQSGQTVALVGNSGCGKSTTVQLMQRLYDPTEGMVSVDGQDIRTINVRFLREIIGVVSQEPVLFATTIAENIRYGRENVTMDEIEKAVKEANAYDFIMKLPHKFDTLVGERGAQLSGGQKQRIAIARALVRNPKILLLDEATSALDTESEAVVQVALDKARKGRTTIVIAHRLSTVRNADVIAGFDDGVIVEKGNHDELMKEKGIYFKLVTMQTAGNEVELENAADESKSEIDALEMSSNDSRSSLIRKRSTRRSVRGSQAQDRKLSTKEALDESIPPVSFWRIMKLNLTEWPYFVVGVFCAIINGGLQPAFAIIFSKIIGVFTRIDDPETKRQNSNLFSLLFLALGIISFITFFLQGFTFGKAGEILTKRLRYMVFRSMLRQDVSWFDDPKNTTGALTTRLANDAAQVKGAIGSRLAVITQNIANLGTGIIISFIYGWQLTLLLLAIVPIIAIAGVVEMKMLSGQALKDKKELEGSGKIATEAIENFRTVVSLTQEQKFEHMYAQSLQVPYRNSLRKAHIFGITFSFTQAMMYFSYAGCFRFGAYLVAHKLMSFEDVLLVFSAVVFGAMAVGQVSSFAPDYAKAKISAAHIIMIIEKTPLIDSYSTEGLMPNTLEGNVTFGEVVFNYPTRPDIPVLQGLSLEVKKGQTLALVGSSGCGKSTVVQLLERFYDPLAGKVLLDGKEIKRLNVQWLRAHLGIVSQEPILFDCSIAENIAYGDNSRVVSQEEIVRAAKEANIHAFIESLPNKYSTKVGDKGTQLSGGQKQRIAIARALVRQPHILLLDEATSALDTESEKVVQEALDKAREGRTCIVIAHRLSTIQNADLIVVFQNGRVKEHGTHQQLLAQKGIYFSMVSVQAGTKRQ

In series [2] the test system is KB 3-1. Description: inhibitory concentration against human MDR KB/V cell line in presence of compound verapamil at 10 uM. An outline of the steps: (§1)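 Vincristine cytotoxicity in P-gp-overexpressing MDR KB/V cells, alone or with a reversing agent at the stated level (5 or 10 μM). MTT colorimetric assay in 96-well plates measured cell survival. IC50 is the vincristine concentration (nM) that inhibited cell growth by 50%.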

Series [3] relates to KB 3-1. Nature of the series: inhibitory concentration against human MDR KB/V cell line in presence of compound Taxinine at 10 uM. An outline of the steps: as §1
Series [4] deals with KB 3-1. Nature of the series: inhibitory concentration against human MDR KB/V cell line in presence of compound 9 at 5 uM. An outline of the steps:
as §1

Series [5] concerns KB 3-1. Description: inhibitory concentration against human MDR KB/V cell line in presence of compound 9 at 10 uM. An outline of the steps:
as §1

Series [6] concerns KB 3-1. Description: inhibitory concentration against human MDR KB/V cell line in presence of compound 8 at 5 uM. An outline of the steps: as §1
The test system of series [7] is KB 3-1. Description: inhibitory concentration against human MDR KB/V cell line in presence of compound 8 at 10 uM. The procedure, abridged:
as §1

The subject of series [8] is KB 3-1. Nature of the series: inhibitory concentration against human MDR KB/V cell line in presence of compound 10 at 10 uM. An outline of the steps: as §1
Series [9] has as its system KB 3-1. Description: inhibitory concentration against human MDR KB/V cell line in presence of compound 10 at 5 uM. The procedure, abridged:
as §1

In series [10] the test system is KB 3-1. Nature of the series: inhibitory concentration against human MDR KB/V cell line. The procedure, abridged:
as §1

For `C=C1[C@@H](OC(=O)CCc2ccccc2)CC[C@@]2(C)C[C@H](OC(C)=O)C3=C(C)C(=O)C[C@@H]([C@@H](OC(C)=O)[C@H]12)C3(C)C`, the Activity result in [1] was “inhibitor [+]”.
`CC[C@]1(O)CC2CN(CCc3c([nH]c4ccccc34)[C@@](C(=O)OC)(c3cc4c(cc3OC)N(C=O)C3C45CCN4CC=C[C@@](CC)(C(OC(C)=O)[C@]3(O)C(=O)OC)[C@H]45)C2)C1.COc1ccc(CCN(C)CCCC(C#N)(c2ccc(OC)c(OC)c2)C(C)C)cc1OC` (stereo not given in full): in the series on KB 3-1 [2], the IC50 – broadly, the point on the concentration scale where inhibition reaches its midpoint – is 18.1 nM.
Turning to `C=C1C2[C@H](C(C)=O)[C@@H]3CCC(=O)C(C)=C([C@@H](C(C)=O)[C@H](C(C)=O)[C@]2(C)CC[C@@H]1OC(=O)/C=C/c1ccccc1)C3(C)C.CC[C@]1(O)CC2CN(CCc3c([nH]c4ccccc34)[C@@](C(=O)OC)(c3cc4c(cc3OC)N(C=O)C3C45CCN4CC=C[C@@](CC)(C(OC(C)=O)[C@]3(O)C(=O)OC)[C@H]45)C2)C1` (stereo not given in full), the IC50 with KB 3-1 [3] is 124 nM.
For `C=C1[C@@H](OC(=O)CCc2ccccc2)CC[C@@]2(C)C[C@H](OC(C)=O)C3=C(C)C(=O)C[C@@H]([C@@H](OC(C)=O)[C@H]12)C3(C)C.CC[C@]1(O)CC2CN(CCc3c([nH]c4ccccc34)[C@@](C(=O)OC)(c3cc4c(cc3OC)N(C=O)C3C45CCN4CC=C[C@@](CC)(C(OC(C)=O)[C@]3(O)C(=O)OC)[C@H]45)C2)C1` (stereo not given in full), the IC50 is 19.4 nM in the series with KB 3-1 [4] and 2.8 nM with KB 3-1 [5].
As for `C=C1[C@@H](OC(=O)Cc2ccccc2)CC[C@@]2(C)C[C@H](OC(C)=O)C3=C(C)C(=O)C[C@@H]([C@@H](OC(C)=O)[C@H]12)C3(C)C.CC[C@]1(O)CC2CN(CCc3c([nH]c4ccccc34)[C@@](C(=O)OC)(c3cc4c(cc3OC)N(C=O)C3C45CCN4CC=C[C@@](CC)(C(OC(C)=O)[C@]3(O)C(=O)OC)[C@H]45)C2)C1` (stereo not given in full), the IC50 turned out to be 218 nM in the series on KB 3-1 [6] and 7.3 nM in the series with KB 3-1 [7].
As to `C=C1[C@@H](OC(=O)Cc2cc(OC)ccc2OC)CC[C@@]2(C)C[C@H](OC(C)=O)C3=C(C)C(=O)C[C@@H]([C@@H](OC(C)=O)[C@H]12)C3(C)C.CC[C@]1(O)CC2CN(CCc3c([nH]c4ccccc34)[C@@](C(=O)OC)(c3cc4c(cc3OC)N(C=O)C3C45CCN4CC=C[C@@](CC)(C(OC(C)=O)[C@]3(O)C(=O)OC)[C@H]45)C2)C1` (stereo not given in full), the values for the IC50 with KB 3-1 [8] and in the series with KB 3-1 [9] were 8.93 nM and 325 nM, respectively.
In the case of `CC[C@]1(O)C[C@H]2CN(CCc3c([nH]c4ccccc34)[C@@](C(=O)OC)(c3cc4c(cc3OC)N(C=O)[C@H]3[C@@](O)(C(=O)OC)[C@H](OC(C)=O)[C@]5(CC)C=CCN6CC[C@]43[C@@H]65)C2)C1` [VINCRISTINE], the IC50 with KB 3-1 [10] was 1230 nM.
